From article PMC7357868 (ACS chemical biology, 2019)

Assays:
[1] = target: T1, hpol η binding to primer-template DNA (Homo sapiens, UniProt Q9Y253); experiment: Fluorescence anisotropy DNA binding assay; conditions: inhibitor concentration near the IC50 for pol activity; 2 nM FAM-labeled p/t-DNA
T1 sequence (Q9Y253 1-437): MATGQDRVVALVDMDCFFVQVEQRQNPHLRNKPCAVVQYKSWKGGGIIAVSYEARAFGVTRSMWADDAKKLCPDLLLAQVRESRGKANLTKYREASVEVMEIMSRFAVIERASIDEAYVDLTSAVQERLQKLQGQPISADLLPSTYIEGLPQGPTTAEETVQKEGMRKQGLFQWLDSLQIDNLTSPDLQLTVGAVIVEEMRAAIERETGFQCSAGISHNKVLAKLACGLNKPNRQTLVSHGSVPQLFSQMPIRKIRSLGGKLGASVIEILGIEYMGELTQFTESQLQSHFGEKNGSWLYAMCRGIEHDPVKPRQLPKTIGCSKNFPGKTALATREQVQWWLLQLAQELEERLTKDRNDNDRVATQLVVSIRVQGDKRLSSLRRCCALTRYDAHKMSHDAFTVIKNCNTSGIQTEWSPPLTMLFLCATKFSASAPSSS

hpol β = hpol β (Homo sapiens, UniProt P06746); experiment: TAMRA strand-displacement selectivity assay, X-family pol; type: biochemical; conditions: 10 μM IAG-10, 1 nM hpol β
hpol λ = target: T2, hpol λ (Homo sapiens, UniProt Q9UGP5); experiment: as above; type: biochemical; conditions: 10 μM IAG-10, 10 nM hpol λ
T2 sequence (Q9UGP5 251-575 limits assumed): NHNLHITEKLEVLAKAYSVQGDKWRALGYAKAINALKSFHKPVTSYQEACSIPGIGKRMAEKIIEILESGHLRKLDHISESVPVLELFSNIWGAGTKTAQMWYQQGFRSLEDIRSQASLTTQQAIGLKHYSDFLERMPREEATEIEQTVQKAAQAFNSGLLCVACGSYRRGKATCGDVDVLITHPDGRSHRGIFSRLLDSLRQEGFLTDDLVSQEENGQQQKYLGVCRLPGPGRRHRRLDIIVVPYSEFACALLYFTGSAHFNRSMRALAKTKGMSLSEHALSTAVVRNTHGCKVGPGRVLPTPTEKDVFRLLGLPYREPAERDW

[2] = test system: hpol κ-proficient HAP-1 cells; experiment: Clonogenic survival assay; type: cell-based, human
hRev1 = target: T3, hRev1 (Homo sapiens, UniProt Q9UBZ9); experiment: Gel-based primer extension assay; type: biochemical; conditions: 10 μM IAG-10, 10 nM hRev1
T3 sequence (Q9UBZ9 330-833): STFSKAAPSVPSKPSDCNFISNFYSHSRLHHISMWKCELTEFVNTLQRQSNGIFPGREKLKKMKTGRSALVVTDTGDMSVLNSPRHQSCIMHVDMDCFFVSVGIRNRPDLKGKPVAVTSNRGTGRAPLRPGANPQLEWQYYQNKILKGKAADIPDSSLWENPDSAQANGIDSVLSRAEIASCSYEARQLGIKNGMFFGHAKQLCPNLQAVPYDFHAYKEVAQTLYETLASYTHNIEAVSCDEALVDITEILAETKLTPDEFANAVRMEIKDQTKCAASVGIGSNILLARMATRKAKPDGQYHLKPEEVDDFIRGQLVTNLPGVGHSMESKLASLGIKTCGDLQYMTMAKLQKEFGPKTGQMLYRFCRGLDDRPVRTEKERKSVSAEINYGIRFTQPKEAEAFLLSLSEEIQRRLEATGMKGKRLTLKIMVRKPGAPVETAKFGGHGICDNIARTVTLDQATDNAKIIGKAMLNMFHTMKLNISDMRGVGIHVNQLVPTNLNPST

hpol η [3] = target: T4, hpol η (Homo sapiens, UniProt Q9Y253); experiment: Gel-based primer extension assay; type: biochemical; conditions: 10 μM IAG-10, 2 nM hpol η
T4 sequence (Q9Y253 1-437): T1 sequence (Q9Y253 1-437)

[4] = test system: hpol κ-proficient HAP-1 cells; experiment: supF mutagenesis assay; type: cell-based, human; conditions: 1 μM IAG-10, 24 h
Summary of the method: (§1)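 HAP-1 cells at ~80% confluency (IMDM, 10% FBS) lipofected for 24 h with pSP189 supF plasmid (10 μg per 10 cm dish), ±1 μM test compound. Plasmid was unmodified or pretreated with 100 mM MMS (HEPES pH 7.5, RT, 1 h). Recovered plasmid DpnI-digested, electroporated into E. coli MBM7070, plated on ampicillin/IPTG/X-gal. Mutation frequency = white/(blue + white); ≥10 000 colonies per condition; biological triplicate, mean ±SD.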

[5] = test system: hpol κ-deficient HAP-1 cells; experiment: supF mutagenesis assay; type: cell-based, human; conditions: 1 μM IAG-10, 24 h
Summary of the method: as §1

[6] = target: DNA pol I from Mycobacterium tuberculosis (Tb pol I) (Mycobacterium tuberculosis, UniProt P9WNU5); experiment: TAMRA strand-displacement selectivity assay, A-family pol; type: biochemical; conditions: 10 μM IAG-10, 10 nM Tb pol I
Chain of DNA pol I from Mycobacterium tuberculosis (Tb pol I) (P9WNU5 whole entry): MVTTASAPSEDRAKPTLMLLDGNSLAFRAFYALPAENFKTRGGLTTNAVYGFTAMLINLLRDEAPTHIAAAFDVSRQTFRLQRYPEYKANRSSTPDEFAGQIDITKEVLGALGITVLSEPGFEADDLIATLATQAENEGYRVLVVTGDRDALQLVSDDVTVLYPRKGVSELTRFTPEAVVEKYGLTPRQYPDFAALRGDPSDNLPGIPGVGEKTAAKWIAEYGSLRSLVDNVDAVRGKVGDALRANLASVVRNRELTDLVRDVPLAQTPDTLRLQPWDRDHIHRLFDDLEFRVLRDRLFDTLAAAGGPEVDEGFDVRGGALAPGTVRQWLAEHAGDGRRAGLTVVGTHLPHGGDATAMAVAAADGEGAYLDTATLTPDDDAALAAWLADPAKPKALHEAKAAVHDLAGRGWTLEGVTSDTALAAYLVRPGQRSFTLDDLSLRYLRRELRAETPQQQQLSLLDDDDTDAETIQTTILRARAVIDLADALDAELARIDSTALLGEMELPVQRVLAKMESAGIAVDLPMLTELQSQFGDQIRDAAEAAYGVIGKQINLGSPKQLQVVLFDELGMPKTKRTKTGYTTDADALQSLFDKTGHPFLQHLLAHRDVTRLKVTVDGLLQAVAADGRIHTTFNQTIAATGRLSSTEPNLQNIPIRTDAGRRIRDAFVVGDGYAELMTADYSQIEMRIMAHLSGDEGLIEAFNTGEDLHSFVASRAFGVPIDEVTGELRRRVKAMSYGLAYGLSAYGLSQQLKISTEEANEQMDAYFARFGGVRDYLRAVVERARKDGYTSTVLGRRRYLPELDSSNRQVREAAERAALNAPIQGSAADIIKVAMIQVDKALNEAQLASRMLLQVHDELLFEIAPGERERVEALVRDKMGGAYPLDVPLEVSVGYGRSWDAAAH

hpol η [7] = target: T4, hpol η; experiment: Steady-state kinetic analysis of nucleotide insertion; type: biochemical; conditions: increasing IAG-10 concentration
hpol ι = target: T5, hpol ι (Homo sapiens, UniProt Q9UNA4); experiment: Gel-based primer extension assay; type: biochemical; conditions: 10 μM IAG-10, 10 nM hpol ι
T5 sequence (Q9UNA4 1-446): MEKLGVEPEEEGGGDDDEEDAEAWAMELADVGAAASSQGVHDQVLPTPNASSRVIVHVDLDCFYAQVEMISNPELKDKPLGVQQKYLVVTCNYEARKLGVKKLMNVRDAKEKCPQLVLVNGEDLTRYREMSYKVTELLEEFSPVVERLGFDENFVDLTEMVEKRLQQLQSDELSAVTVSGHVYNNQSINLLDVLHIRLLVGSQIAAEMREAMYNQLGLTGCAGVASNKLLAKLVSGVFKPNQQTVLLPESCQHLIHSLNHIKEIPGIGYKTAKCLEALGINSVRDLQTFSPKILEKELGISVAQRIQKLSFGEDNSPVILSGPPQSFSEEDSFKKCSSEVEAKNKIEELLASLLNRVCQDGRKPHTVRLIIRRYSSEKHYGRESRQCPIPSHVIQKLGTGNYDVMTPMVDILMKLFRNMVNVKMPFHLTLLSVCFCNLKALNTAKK

With `Cl.[H]/N=C(\N)NN=Cc1cn(C(=O)c2cccc3ccccc23)c2ccc(Cl)cc12` [IAG-10, (E)-2-((1-(1-naphthoyl)-5-chloro-1H-indol-3-yl)-methylene)hydrazine-1-carboximidamide hydrochloride] the “increase in the Kd,DNA” value [1] was 20–30%, the “polymerase activity in presence of compound” value (“polymerase activity” for short) (hpol β) was “only hpol κ activity was inhibited” and the “polymerase activity” value (hpol λ) was “only hpol κ activity was inhibited”. The colony formation ([2]; 0.5 μM IAG-10 alone) was “does not impair colony formation”, the “colonies formed relative to untreated cells” value ([2]; 250 μM TMZ + 0.5 μM IAG-10 cotreatment, 1 h, 10 days culture) was ~ 40% and the “polymerase activity” value (hRev1) was “only hpol κ was inhibited”. For the same compound, the “polymerase activity” value (hpol η [3]) was “only hpol κ was inhibited”, the “mutation frequency, MMS-damaged DNA over undamaged control plasmid” value [4] was “approximately twofold” and the “mutation frequency, undamaged pSP189 plasmid” value [4] was “did not change the mutation frequency”. The “mutation frequency, control or MMS-damaged DNA” value [5] was “did not alter the mutation frequency”, the “polymerase activity” value [6] was “only hpol κ activity was inhibited” and the “effect on Michaelis constant” value (hpol η [7]) was “linear increase”. The effect on kcat (hpol η [7]) was “no measurable change” and the “polymerase activity” value (hpol ι) was “only hpol κ was inhibited”.
